The record followed here is ChEMBL document CHEMBL1143754, “2-Styrylchromones: novel strong scavengers of reactive oxygen and nitrogen species” (Bioorg Med Chem, 2007).

Active and inactive are the calls of the source. The rule behind the calls is not given here.

What all share (assay type): functional
A short description of assay [1]: Superoxide radical scavenging activity at 125 uM by NBT reduction assay. An outline of the steps: (§1)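 Superoxide generated by NADH/PMS at room temperature. Final: NADH 166 µM, NBT 43 µM, PMS 2.7 µM in 19 mM phosphate pH 7.4; compounds in DMSO. NBT reduction to diformazan followed at 560 nm for 2 min. % inhibition. Propyl gallate control. Four experiments in triplicate.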

A short description of assay [2]: Hydrogen peroxide scavenging activity at 250 uM by assessed as inhibition of lucigenin oxidation. An outline of the steps:
(§2)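 Chemiluminescence assay of H2O2-induced lucigenin oxidation, 37 °C, 50 mM Tris-HCl pH 7.4. Final concentrations: lucigenin 0.8 mM, 1% H2O2. Compounds in DMSO at various concentrations. Signal read right after the plate goes into the reader. Reported as % inhibition of lucigenin oxidation. Ascorbic acid as positive control. Four experiments, each in triplicate.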

Assay [3] in a line: Hypochlorous acid scavenging activity assessed as inhibition of DHR oxidation. An outline of the steps:
(§3)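 HOCl made fresh by bringing 1% NaOCl to pH 6.2 with H2SO4, quantified at 235 nm. Final: DHR 5 µM, HOCl 5 µM in 100 mM phosphate pH 7.4, compounds in ethanol. Run at 37 °C; rhodamine 123 fluorescence (ex 485/em 528 nm) read immediately. % inhibition of DHR oxidation. Lipoic acid control. Four experiments in triplicate.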

The nature of assay [4]: Singlet oxygen scavenging activity at 500 uM assessed as inhibition of DHR oxidation. The method in brief:
(§4)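 Singlet oxygen from thermal breakdown of the endoperoxide NDPO2 (1 mM final), with histidine 10 mM and DHR 50 µM in 100 mM phosphate pH 7.4. Compounds in DMSO. After 30 min at 37 °C, rhodamine 123 fluorescence (ex 485/em 528 nm). % inhibition of DHR oxidation. Penicillamine control. Four experiments in triplicate.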

Assay [5] in a line: Nitric oxide scavenging activity assessed as inhibition of DAF2 oxidation at 250 uM. An outline of the steps:
(§5)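 NOC-5 (10 µM final) as NO donor, DAF-2 5 µM in 50 mM KH2PO4 pH 7.4, compounds in DMSO. After 30 min at 37 °C, DAF-2T fluorescence read (ex 485/em 528 nm). Value is % inhibition of DAF-2 oxidation. Rutin control.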

Assay [6] can be described thus: Peroxynitrite scavenging activity assessed as inhibition of DHR oxidation. The method in brief: (§6)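 Buffer of 90 mM NaCl, 50 mM Na3PO4, 5 mM KCl, pH 7.4, with 100 µM DTPA. Final: DHR 5 µM, ONOO− 600 nM, compounds in DMSO. 37 °C, fluorescence (ex 485/em 528 nm) after 2 min. % inhibition of DHR oxidation. Ebselen control. Four experiments in triplicate.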
Assay [7] in a line: Peroxynitrite scavenging activity assessed as inhibition of DHR oxidation in presence of NaHCo3. An outline of the steps:
(§7)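 Parallel peroxynitrite set with 25 mM NaHCO3 added to mimic physiological CO2. Otherwise the same: 100 µM DTPA phosphate/NaCl/KCl buffer pH 7.4, DHR 5 µM, ONOO− 600 nM, compounds in DMSO. 37 °C, 2 min, fluorescence ex 485/em 528 nm. % inhibition of DHR oxidation. Four experiments in triplicate.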

Assay [8] in a line: Superoxide radical scavenging activity by NBT reduction assay. The method in brief: as §1
Assay [9] in a line: Hydrogen peroxide scavenging activity by assessed as inhibition of lucigenin oxidation. An outline of the steps:
as §2

Assay [10] in a line: Singlet oxygen scavenging activity by assessed as inhibition of DHR oxidation. The method in brief: as §4
A short description of assay [11]: Nitric oxide scavenging activity assessed as inhibition of DAF2 oxidation. An outline of the steps:
as §5

A short description of assay [12]: Singlet oxygen scavenging activity at 1 mM assessed inhibition of as DHR oxidation. An outline of the steps:
as §4

Assay [13] can be described thus: Peroxynitrite scavenging activity assessed as inhibition of DHR oxidation at 500 uM. The method in brief:
as §6

Assay [14] can be described thus: Peroxynitrite scavenging activity assessed as inhibition of DHR oxidation in presence of NaHCo3 at 500 uM. An outline of the steps: as §7
Assay [15] is described as follows: Peroxynitrite scavenging activity assessed as inhibition of DHR oxidation at 150 uM. An outline of the steps:
as §6

Assay [16] is described as follows: Hypochlorous acid scavenging activity at 125 uM assessed as inhibition of DHR oxidation. The method in brief: as §3
Assay [17] can be described thus: Singlet oxygen scavenging activity at 200 uM assessed as inhibition of DHR oxidation. An outline of the steps:
as §4

Assay [18] can be described thus: Nitric oxide scavenging activity assessed as inhibition of DAF2 oxidation at 100 uM. An outline of the steps: as §5
Assay [19] is described as follows: Peroxynitrite scavenging activity assessed as inhibition of DHR oxidation in presence of NaHCo3 at 150 uM. The method in brief:
as §7

A short description of assay [20]: Hypochlorous acid scavenging activity at 100 uM assessed as inhibition of DHR oxidation. An outline of the steps: as §3
Assay [21] can be described thus: Superoxide radical scavenging activity at 100 uM by NBT reduction assay. An outline of the steps:
as §1

Assay [22] is described as follows: Peroxynitrite scavenging activity assessed as inhibition of DHR oxidation at 62 uM. The method in brief:
as §6

Assay [23] is described as follows: Hypochlorous acid scavenging activity at 50 uM assessed as inhibition of DHR oxidation. An outline of the steps:
as §3

A short description of assay [24]: Singlet oxygen scavenging activity at 100 uM assessed as inhibition of DHR oxidation. An outline of the steps: as §4
Assay [25] is described as follows: Nitric oxide scavenging activity assessed as inhibition of DAF2 oxidation at 50 uM. The method in brief:
as §5

Assay [26] is described as follows: Peroxynitrite scavenging activity assessed as inhibition of DHR oxidation in presence of NaHCo3 at 62 uM. An outline of the steps:
as §7

The nature of assay [27]: Hypochlorous acid scavenging activity at 25 uM assessed as inhibition of DHR oxidation. The method in brief:
as §3

Assay [28] is described as follows: Singlet oxygen scavenging activity at 40 uM assessed as inhibition of DHR oxidation. An outline of the steps: as §4

What is called IC50 is the concentration that gives 50% inhibition. As a reminder, the inhibition is the drop in the measured response relative to a control, in per cent. On to `O=c1cc(-c2ccccc2)oc2cc(O)cc(O)c12` [CHRYSIN], for which the result in [1], in [2] and in [4] was inactive. The IC50 worked out at 3.9 µM in assay [3], 188000 nM in assay [6] and 140000 nM in assay [7]. The inhibition in [5] was 20%.
With `O=c1c(O)c(-c2ccc(O)c(O)c2)oc2cc(O)cc(O)c12` [QUERCETIN], the IC50 in assay [8] stood at 47.3 µM; in assay [9], 785 µM; in assay [3] it was 1.1 µM; in assay [10] it was 5.3 µM; in assay [11], 1950 nM; in assay [6], 260 nM. For the same molecule, the IC50 in [7] is 440 nM.
As to `O=c1cc(/C=C/c2ccc(O)c(O)c2)oc2cc(O)cc(O)c12`, the concentration for half-maximal inhibition (IC50) in [8] worked out at 48.9 µM; in assay [9], 50.3 µM; in assay [3], 3.9 µM; in assay [10], 6.5 µM; in assay [11], 510 nM; in [6], 260 nM. The half-maximal inhibitory concentration (IC50) in [7] was 630 nM.
With `O=C1O[C@H]([C@@H](O)CO)C(O)=C1O` [ASCORBIC ACID], the IC50 in assay [9] was determined as 626 µM.
As to `O=c1cc(/C=C/c2ccccc2)oc2cc(O)ccc12`, the inhibition in [1] came to 40%. Besides, the outcome in assay [2], in assay [12], in assay [5], in assay [13] and in [14] was inactive. Also, the IC50 in assay [3] stood at 72.3 µM.
For the molecule `O=c1cc(/C=C/c2ccccc2)oc2ccccc12`, the figures for the inhibition in assay [15], in assay [16] and in [19] were 27%, 10% and 27%, respectively. The result in assay [1], in assay [2], in assay [17] and in assay [18] was inactive.
Regarding `O=c1cc(/C=C/c2ccc(O)cc2)oc2ccccc12`, the inhibition in assay [1] worked out at 32%; in assay [20], 34%; in assay [5] it was 46%. For the same molecule, the outcome in [2] was inactive. In addition, the IC50 in assay [10] was determined as 245 µM; in assay [6], 1200 nM; in assay [7], 1230 nM.
As for `C[C@@H]1O[C@@H](OC[C@H]2O[C@@H](Oc3c(-c4ccc(O)c(O)c4)oc4cc(O)cc(O)c4c3=O)[C@H](O)[C@@H](O)[C@@H]2O)[C@H](O)[C@H](O)[C@H]1O` [RUTIN], the IC50 in assay [11] stood at 3660 nM.
For `O=c1cc(/C=C/c2ccc(O)cc2)oc2cc(O)ccc12`, the IC50 in assay [8] is 66.2 µM; in assay [3], 92 µM; in assay [10] it was 266 µM; in [6], 1400 nM; in [7], 1650 nM. Also, in [2], the result was inactive. Moreover, the inhibition in [5] turned out to be 23%.
In the case of `O=c1cc(-c2ccc(O)c(O)c2)oc2cc(O)cc(O)c12` [LUTEOLIN], the IC50 in assay [8] was found to be 58.5 µM; in [9], 900 µM; in [3] it was 7.1 µM; in [10], 23.4 µM; in assay [11] it was 2610 nM; in [6] it was 300 nM. In addition, in [7], the 50% inhibitory concentration (IC50) was determined as 640 nM.
As to `O=c1cc(-c2ccc(O)cc2)oc2cc(O)cc(O)c12` [APIGENIN], the inhibition in assay [21] was found to be 35%; in assay [12] it was 30%. Moreover, the result in assay [2] and in assay [5] was inactive. Further, the IC50 in [3] amounted to 3.9 µM; in [6] it was 76100 nM; in [7], 21200 nM.
On to `O=c1c2ccccc2[se]n1-c1ccccc1` [EBSELEN], for which the concentration for half-maximal inhibition (IC50) in assay [6] amounted to 910 nM; in [7], 4630 nM.
Take `CC(C)(S)[C@@H](N)C(=O)O` [PENICILLAMINE]: the IC50 in [10] was found to be 4.9 µM.
`O=c1cc(/C=C/c2ccc(O)c(O)c2)oc2cc(O)ccc12`: the IC50 in assay [8] is 51 µM; in [9], 114 µM; in assay [3] it was 18 µM; in assay [10], 10.1 µM; in [11] it was 290 nM; in assay [6] it was 300 nM. Moreover, the half-maximal inhibitory concentration (IC50) in assay [7] came to 610 nM.
For the molecule `O=c1cc(-c2ccccc2)oc2cc(O)ccc12` [7-HYDROXYFLAVONE], the outcome in assay [1], in assay [2], in assay [12], in assay [5], in [13] and in [14] was inactive. The IC50 in assay [3] came out at 146 µM.
For `O=c1cc(/C=C/c2ccc(O)c(O)c2)oc2cccc(O)c12`, the IC50 in assay [8] came out at 80.4 µM; in [9], 48.9 µM; in [3] it was 16.9 µM; in assay [10] it was 4.9 µM; in assay [11], 240 nM; in assay [6], 260 nM. For the same molecule, the IC50 in assay [7] was found to be 510 nM.
As to `O=c1cc(/C=C/c2ccccc2)oc2cccc(O)c12`, the result in assay [22], in [1], in assay [2], in [24], in assay [25] and in [26] was inactive. The inhibition in [23] stood at 17%.
With `O=c1cc(/C=C/c2ccccc2)oc2cc(O)cc(O)c12`, in assay [1], the inhibition worked out at 27%. In assay [2], the result was inactive. For the same molecule, the IC50 in [3] is 5.7 µM; in assay [10] it was 163 µM; in assay [11], 73900 nM; in assay [6] it was 46600 nM; in [7], 40600 nM.
Take `O=c1cc(-c2ccccc2)oc2cccc(O)c12`: the outcome in assay [22], in assay [1], in assay [2], in assay [24], in assay [18] and in assay [26] was inactive. The inhibition in [23] was determined as 17%.
`O=c1cc(/C=C/c2ccc(O)cc2)oc2cccc(O)c12`: the outcome in [21] and in [25] was inactive. Moreover, the inhibition in assay [2] turned out to be 40%; in assay [27], 29%; in assay [28] it was 29%. The IC50 was determined as 1040 nM in [6] and 980 nM in assay [7].
Turning to `O=c1cc(/C=C/c2ccc(O)c(O)c2)oc2ccccc12`, the IC50 in [8] stood at 71.3 µM; in assay [9], 183 µM; in assay [3], 32.1 µM; in assay [10], 7.9 µM; in assay [11] it was 340 nM; in [6] it was 240 nM. Also, the IC50 in [7] came to 440 nM.
In the case of `O=C(O)CCCCC1CCSS1` (stereo not drawn) [LIPOIC ACID, ALPHA], in [3], the IC50 is 2.4 µM.
Consider `CCCOC(=O)c1cc(O)c(O)c(O)c1` [PROPYL GALLATE], for which, in assay [8], 24.6 µM corresponded to half-maximal inhibition (IC50).
Consider `O=c1cc(/C=C/c2ccc(O)cc2)oc2cc(O)cc(O)c12`, for which the IC50 in assay [8] was determined as 77.7 µM; in assay [3] it was 8.5 µM; in assay [10] it was 183 µM; in [6] it was 1250 nM; in [7], 1210 nM. For the same molecule, the inhibition in [2] is 36%; in assay [5] it was 21%.
